# How the values were obtained:
# Type in all cases: functional
# MDA-MB-468 [1] = test: Cytotoxicity against human MDA-MB-468 cells after 48 hrs by SRB assay; conditions: MDA-MB-468, 48 h
# In short: (§1)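 Five-dose run from the sixty-line panel, at 10−4, 10−5, 10−6, 10−7 and 10−8 M. SRB-stain OD is read just before compound addition, after 48 hrs of exposure, and in vehicle controls, giving percentage growth; negative growth indicates cytotoxicity. GI50 is the concentration giving 50% reduction in net protein increase versus control cells. LC50 is the concentration lethal to 50% of cells.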
# BT-549 = test: Cytotoxicity against human BT549 cells after 48 hrs by SRB assay; conditions: BT-549, 48 h; for CC50: read-out: LC50 (the source's name); in short: as §1
# T47D = test: Cytotoxicity against human T47D cells after 48 hrs by SRB assay; in short: as §1
# MDA-MB-231 = test: Cytotoxicity against human MDA-MB-231 cells after 48 hrs by SRB assay; conditions: MDA-MB-231, 48 h; for CC50: read-out: LC50 (the source's name); in short: as §1
# MCF7 = test: Cytotoxicity against human MCF7 cells after 48 hrs by SRB assay; conditions: MCF7, 48 h; in short: as §1
# SN12C = test: Cytotoxicity against human SN12C cells after 48 hrs by SRB assay; conditions: for CC50: read-out: LC50 (the source's name); in short: as §1
# TK-10 [2] = test: Cytotoxicity against human TK10 cells after 48 hrs by SRB assay; conditions: TK-10, 48 h; for CC50: read-out: LC50 (the source's name); in short: as §1
# A498 [3] = test: Cytotoxicity against human A498 cells after 48 hrs by SRB assay; conditions: A498, 48 h; in short: as §1
# RXF 393 = test: Cytotoxicity against human RXF393 cells after 48 hrs by SRB assay; conditions: RXF 393, 48 h; in short: as §1
# SK-OV-3 = test: Cytotoxicity against human SKOV3 cells after 48 hrs by SRB assay; conditions: SK-OV-3, 48 h; in short: as §1
# 786-0 = test: Cytotoxicity against human 786-0 cells after 48 hrs by SRB assay; conditions: 786-0, 48 h; in short: as §1
# [4] = Cytotoxicity against human NCI-ADR-RES cells after 48 hrs by SRB assay; conditions: for CC50: read-out: LC50 (the source's name); in short: as §1
# OVCAR-8 = test: Cytotoxicity against human OVCAR8 cells after 48 hrs by SRB assay; conditions: OVCAR-8, 48 h; for CC50: read-out: LC50 (the source's name); in short: as §1
# [5] = Cytotoxicity against human OVCAR5 cells after 48 hrs by SRB assay; conditions: OVCAR-5, 48 h; for CC50: read-out: LC50 (the source's name); in short: as §1
# IGROV-1 = test: Cytotoxicity against human IGROV1 cells after 48 hrs by SRB assay; conditions: IGROV-1, 48 h; for CC50: read-out: LC50 (the source's name); in short: as §1
# UACC-62 = test: Cytotoxicity against human UACC62 cells after 48 hrs by SRB assay; conditions: UACC-62, 48 h; in short: as §1
# [6] = Cytotoxicity against human UACC257 cells after 48 hrs by SRB assay; conditions: UACC-257, 48 h; for CC50: read-out: LC50 (the source's name); in short: as §1
# SK-MEL-2 = test: Cytotoxicity against human SK-MEL-2 cells after 48 hrs by SRB assay; conditions: SK-MEL-2, 48 h; in short: as §1
# SK-MEL-5 = test: Cytotoxicity against human SK-MEL-5 cells after 48 hrs by SRB assay; conditions: SK-MEL-5, 48 h; in short: as §1
# MDA-MB-435 = test: Cytotoxicity against human MDA-MB-435 cells after 48 hrs by SRB assay; conditions: MDA-MB-435, 48 h; in short: as §1
# LOX IMVI = test: Cytotoxicity against human LOXIMVI cells after 48 hrs by SRB assay; conditions: for CC50: read-out: LC50 (the source's name); in short: as §1
# SNB-19 = test: Cytotoxicity against human SNB19 cells after 48 hrs by SRB assay; conditions: SNB-19, 48 h; in short: as §1
# SF-295 = test: Cytotoxicity against human SF295 cells after 48 hrs by SRB assay; conditions: SF-295, 48 h; in short: as §1
# SW-620 = test: Cytotoxicity against human SW620 cells after 48 hrs by SRB assay; conditions: SW-620, 48 h; for CC50: read-out: LC50 (the source's name); in short: as §1
# HCT-116 = test: Cytotoxicity against human HCT116 cells after 48 hrs by SRB assay; conditions: HCT-116, 48 h; in short: as §1
# COLO 205 = test: Cytotoxicity against human COLO205 cells after 48 hrs by SRB assay; conditions: COLO 205, 48 h; for CC50: read-out: LC50 (the source's name); in short: as §1
# NCI-H460 = test: Cytotoxicity against human NCI-H460 cells after 48 hrs by SRB assay; conditions: NCI-H460, 48 h; for CC50: read-out: LC50 (the source's name); in short: as §1
# NCI-H23 = test: Cytotoxicity against human NCI-H23 cells after 48 hrs by SRB assay; conditions: NCI-H23, 48 h; in short: as §1
# NCI-H226 [7] = test: Cytotoxicity against human NCI-H226 cells after 48 hrs by SRB assay; conditions: NCI-H226, 48 h; for CC50: read-out: LC50 (the source's name); in short: as §1
# HOP-62 = test: Cytotoxicity against human HOP62 cells after 48 hrs by SRB assay; conditions: HOP-62, 48 h; for CC50: read-out: LC50 (the source's name); in short: as §1
# K562 = test: Cytotoxicity against human K562 cells after 48 hrs by SRB assay; conditions: K562, 48 h; for CC50: read-out: LC50 (the source's name); in short: as §1
# SR = test: Cytotoxicity against human SR cells after 48 hrs by SRB assay; in short: as §1
# MDA-MB-468 [8] = test: Cytotoxicity against human MDA-MB-468 cells assessed as growth inhibition at 10 uM after 48 hrs by SRB assay; conditions: MDA-MB-468, 48 h, read-out: GI
# In short: (§2)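 Single-dose screen at 10µM across the sixty-cell-line panel. Percentage growth is derived from SRB-stain OD taken just before compound exposure, after 48 hrs exposure, and in vehicle-treated controls. Negative values indicate cytotoxicity.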
# TK-10 [9] = test: Cytotoxicity against human TK10 cells assessed as growth inhibition at 10 uM after 48 hrs by SRB assay; conditions: TK-10, 48 h, read-out: GI; in short: as §2
# A498 [10] = test: Cytotoxicity against human A498 cells assessed as growth inhibition at 10 uM after 48 hrs by SRB assay; conditions: A498, 48 h, read-out: GI; in short: as §2
# [11] = Cytotoxicity against human OVCAR5 cells assessed as growth inhibition at 10 uM after 48 hrs by SRB assay; conditions: OVCAR-5, 48 h, read-out: GI; in short: as §2
# NCI-H226 [12] = test: Cytotoxicity against human NCI-H226 cells assessed as growth inhibition at 10 uM after 48 hrs by SRB assay; conditions: NCI-H226, 48 h, read-out: GI; in short: as §2
smiles,measurement,setting,value
Cc1ccc(Cn2cc(C=C3C(=O)N(C)C(=O)N(C)C3=O)c3ccccc32)cc1,GI50,MDA-MB-468 [1],0.03 µM
same,LC50,MDA-MB-468 [1],0.62 µM
same,GI50,BT-549,13.5 µM
same,CC50,BT-549,> 100 µM
same,GI50,T47D,5 µM
same,LC50,T47D,> 100 µM
same,GI50,MDA-MB-231,13.6 µM
same,CC50,MDA-MB-231,> 100 µM
same,GI50,MCF7,6.76 µM
same,LC50,MCF7,> 100 µM
same,GI50,SN12C,> 100 µM
same,CC50,SN12C,> 100 µM
same,GI50,TK-10 [2],0.28 µM
same,CC50,TK-10 [2],> 100 µM
same,GI50,A498 [3],0.12 µM
same,LC50,A498 [3],0.69 µM
same,GI50,RXF 393,15.2 µM
same,"LC50 (lethal concentration, 50%)",RXF 393,> 100 µM
same,GI50,SK-OV-3,23.7 µM
same,LC50,SK-OV-3,> 100 µM
same,GI50,786-0,22.1 µM
same,LC50,786-0,> 100 µM
same,GI50,[4],6.23 µM
same,CC50,[4],> 100 µM
same,GI50,OVCAR-8,> 100 µM
same,CC50,OVCAR-8,> 100 µM
same,GI50,[5],0.07 µM
same,CC50,[5],> 100 µM
same,GI50,IGROV-1,2.95 µM
same,CC50,IGROV-1,> 100 µM
same,GI50,UACC-62,2.42 µM
same,LC50,UACC-62,> 100 µM
same,GI50,[6],2.02 µM
same,CC50,[6],> 100 µM
same,GI50,SK-MEL-2,3.36 µM
same,GI50,SK-MEL-5,9.17 µM
same,LC50,SK-MEL-5,> 100 µM
same,LC50,MDA-MB-435,> 100 µM
same,GI50,LOX IMVI,27.8 µM
same,CC50,LOX IMVI,> 100 µM
same,GI50,SNB-19,26.8 µM
same,LC50,SNB-19,> 100 µM
same,GI50,SF-295,2.02 µM
same,LC50,SF-295,> 100 µM
same,CC50,SW-620,> 100 µM
same,GI50,HCT-116,5.45 µM
same,LC50,HCT-116,> 100 µM
same,GI50,COLO 205,1.89 µM
same,CC50,COLO 205,> 100 µM
same,GI50,NCI-H460,0.91 µM
same,CC50,NCI-H460,> 100 µM
same,GI50,NCI-H23,8.19 µM
same,LC50,NCI-H23,> 100 µM
same,GI50,NCI-H226 [7],1.95 µM
same,CC50,NCI-H226 [7],> 100 µM
same,GI50,HOP-62,7.44 µM
same,CC50,HOP-62,> 100 µM
same,GI50,K562,2.23 µM
same,CC50,K562,> 100 µM
same,GI50,SR,1.89 µM
same,"LC50 (lethal concentration, 50%)",SR,> 100 µM
same,inhibition of growth at 10 µM,MDA-MB-468 [8],-62%
same,inhibition of growth at 10 µM,TK-10 [9],-4%
same,inhibition of growth at 10 µM,A498 [10],-91%
same,inhibition of growth at 10 µM,[11],-23%
same,inhibition of growth at 10 µM,NCI-H226 [12],-63%
COc1ccc(Cn2cc(C=C3C(=O)N(C)C(=O)N(C)C3=O)c3ccccc32)cc1,GI50,MDA-MB-468 [1],0.04 µM
same,LC50,MDA-MB-468 [1],0.76 µM
same,GI50,BT-549,4.94 µM
same,CC50,BT-549,> 100 µM
same,GI50,T47D,3.53 µM
same,LC50,T47D,> 100 µM
same,GI50,MDA-MB-231,5.86 µM
same,CC50,MDA-MB-231,> 100 µM
same,GI50,MCF7,5.26 µM
same,LC50,MCF7,> 100 µM
same,GI50,SN12C,12.5 µM
same,CC50,SN12C,> 100 µM
same,GI50,TK-10 [2],0.1 µM
same,CC50,TK-10 [2],72.5 µM
same,GI50,A498 [3],0.06 µM
same,LC50,A498 [3],5.27 µM
same,GI50,RXF 393,14.8 µM
same,"LC50 (lethal concentration, 50%)",RXF 393,> 100 µM
same,GI50,SK-OV-3,5.03 µM
same,LC50,SK-OV-3,> 100 µM
same,GI50,786-0,11.2 µM
same,LC50,786-0,> 100 µM
same,GI50,[4],3.59 µM
same,CC50,[4],> 100 µM
same,GI50,OVCAR-8,13.4 µM
same,CC50,OVCAR-8,88.6 µM
same,GI50,[5],0.02 µM
same,CC50,[5],> 100 µM
same,GI50,IGROV-1,1.93 µM
same,CC50,IGROV-1,> 100 µM
same,GI50,UACC-62,0.9 µM
same,LC50,UACC-62,68 µM
same,GI50,[6],1.54 µM
same,CC50,[6],38.2 µM
same,GI50,SK-MEL-2,2.78 µM
same,GI50,SK-MEL-5,5.08 µM
same,LC50,SK-MEL-5,64.4 µM
same,GI50,MDA-MB-435,3.29 µM
same,LC50,MDA-MB-435,> 100 µM
same,GI50,LOX IMVI,5.45 µM
same,CC50,LOX IMVI,> 100 µM
same,GI50,SNB-19,15.8 µM
same,LC50,SNB-19,> 100 µM
same,GI50,SF-295,1.54 µM
same,LC50,SF-295,> 100 µM
same,GI50,SW-620,6.89 µM
same,CC50,SW-620,> 100 µM
same,GI50,HCT-116,5.01 µM
same,LC50,HCT-116,> 100 µM
same,GI50,COLO 205,0.63 µM
same,CC50,COLO 205,45.3 µM
same,GI50,NCI-H460,0.81 µM
same,CC50,NCI-H460,82.8 µM
same,GI50,NCI-H23,4.67 µM
same,LC50,NCI-H23,> 100 µM
same,GI50,NCI-H226 [7],1.44 µM
same,CC50,NCI-H226 [7],53.9 µM
same,GI50,HOP-62,6.22 µM
same,CC50,HOP-62,> 100 µM
same,GI50,K562,2.18 µM
same,CC50,K562,> 100 µM
same,GI50,SR,5.43 µM
same,"LC50 (lethal concentration, 50%)",SR,> 100 µM
same,inhibition of growth at 10 µM,MDA-MB-468 [8],-65%
same,inhibition of growth at 10 µM,TK-10 [9],-12%
same,inhibition of growth at 10 µM,A498 [10],-92%
same,inhibition of growth at 10 µM,[11],-38%
same,inhibition of growth at 10 µM,NCI-H226 [12],-55%

# Source: ChEMBL document CHEMBL3102840, “Synthesis and anti-proliferative activity of aromatic substituted 5-((1-benzyl-1H-indol-3-yl)methylene)-1,3-dimethylpyrimidine-2,4,6(1H,3H,5H)-trione analogs against human tumor cell lines” (2014)
